The results in this text go back to ChEMBL document CHEMBL1131115, “Strategies to target kyotorphin analogues to the brain” (1998).

Where a SMILES comes first, the peptide text is derived from it.

This assay is filed under the species Rattus norvegicus. Nature of the assay: Compound was evaluated for brain targeted delivery system by Tail flick latency as an index of spinal cord mediated analgesia in rats. It is filed as functional. Put shortly: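 Male Sprague-Dawley rats, 250-300 g, housed singly at ~25 °C. Compounds in 0.2 mL propylene glycol:DMSO (2:1) given iv via tail vein, 0.0223 mmol/kg (equivalent to 7.5 mg/kg kyotorphin); dose-response range 0.0030-0.0223 mmol/kg. Tail-flick meter, beam set for 7-8 s baseline latency. Baseline 10 min pre-dose, then 15 min to 6 h. Six rats per group; mean ± SE, ANOVA.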
(In general: Hot-plate and tail-flick tests time the reaction to a heat stimulus.)
In turn, `CC(C)CCCC(C)C1CCC2C3CC=C4CC(OC(=O)C(CCCCN5C=CCC(C(N)=O)=C5)NC(=O)C(Cc5ccc(O)cc5)NC(=O)OC(C)(C)C)CCC4(C)C3CCC12C` (configuration not stated) displayed a Latency time of 26 s.
The value for `CC(C)CCCC(C)C1CCC2C3CC=C4CC(OC(=O)C(CCCC[n+]5cccc(C(N)=O)c5)NC(=O)[C@H](Cc5ccc(O)cc5)NC(=O)OC(C)(C)C)CCC4(C)C3CCC12C` (some centres not stated) was 10 s; that for `NC(N)=NCCC[C@H](NC(=O)[C@@H](N)Cc1ccc(O)cc1)C(=O)O` [KYOTORPHIN] was 11 s.
The value for `NC(=O)C1=CN(CCCC[C@H](NC(=O)[C@@H](N)Cc2ccc(O)cc2)C(=O)O)C=CC1` was 10 s; that for `CC(C)CCCC(C)C1CCC2C3CC=C4CC(OC(=O)C(CCCCN)NC(=O)[C@H](Cc5ccc(O)cc5)NC(=O)OC(C)(C)C)CCC4(C)C3CCC12C` (some centres not stated) was 10 s.
The value for `CC(C)CCCC(C)C1CCC2C3CC=C4CC(OC(=O)C(CCCC[n+]5cccc(C(N)=O)c5)NC(=O)C(N)Cc5ccc(O)cc5)CCC4(C)C3CCC12C` (configuration not stated) was 17 s.
`NCCCC[C@H](NC(=O)[C@@H](N)Cc1ccc(O)cc1)C(=O)O` (H-Tyr-Lys-OH) returned a Latency time of 11 s.
